Test results taken from ChEMBL document CHEMBL1926614, “Substituted thiazoles V. synthesis and antitumor activity of novel thiazolo[2,3-b]quinazoline and pyrido[4,3-d]thiazolo[3,2-a]pyrimidine analogues” (2012).
The source made the active and inactive calls.

Columns and labels:
Format in all cases: functional
SK-MEL-28 = assay: Growth inhibition of human SK-MEL-28 cells at 10 uM after 48 hrs by coulter counting; settings: SK-MEL-28, 48 h, read-out: GI
Summary of the method: (§1)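 Single-dose primary screen across the full NCI 60-cell-line panel. Stocks were made in DMSO and diluted in PBS to a final DMSO below 1%. Cultures at 6 × 10⁴ cells/ml were run in duplicate wells alongside PBS/DMSO vehicle controls at 37 °C in humidified 5% CO₂. Data were expressed as percent growth of treated cells.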

HT-29 = assay: Growth inhibition of human HT-29 cells at 10 uM after 48 hrs by coulter counting; summary of the method: as §1
[1] = Cytotoxicity against human prostate cancer cells after 48 hrs by coulter counting; settings: Cancer cell lines
Summary of the method: (§2)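 NCI 60-cell-line panel covering nine tumour subpanels, tested over a 5-log dose range. Compounds were dissolved in DMSO and diluted in phosphate-buffered saline to a final DMSO below 1%. Wells held 6 × 10⁴ cells/ml and were run in duplicate. Controls contained PBS and DMSO at matching dilutions. Incubation was at 37 °C in humidified 5% CO₂. GI₅₀, TGI and LC₅₀ were reported.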

NCI-H460 = assay: Growth inhibition of human NCI-H460 cells at 10 uM after 48 hrs by coulter counting; summary of the method: as §1
[2] = Cytotoxicity against human ovarian cancer cells after 48 hrs by coulter counting; settings: Cancer cell lines; summary of the method: as §2
U-251 = assay: Growth inhibition of human U251 cells at 10 uM after 48 hrs by coulter counting
Summary of the method: (§3)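 Single-dose screen in the NCI 60 human tumor cell line panel (nine subpanels). Compounds dissolved in DMSO and diluted in phosphate buffered saline, keeping final DMSO below 1%. Added in duplicate wells to cells at 6 × 10⁴ cells/ml. Controls held PBS and DMSO at matching dilutions. Incubated at 37 °C, humidified, 5% CO₂. Reported as percent growth of treated cells.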

MCF7 = assay: Growth inhibition of human MCF7 cells at 10 uM after 48 hrs by coulter counting; settings: MCF7, 48 h, read-out: GI; summary of the method: as §1
HL-60(TB) = assay: Growth inhibition of human HL-60(TB) cells at 10 uM after 48 hrs by coulter counting
Summary of the method: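 Test compound was dissolved in DMSO and diluted in phosphate-buffered saline to a final DMSO level below 1%. Dilutions were plated in duplicate with cell culture at 6 × 10⁴ cells/ml. Vehicle controls held PBS and DMSO at matching dilutions. Incubation was at 37 °C, humidified, under 5% CO₂. Data were reported as percent growth of treated cells.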

HCT-116 = assay: Growth inhibition of human HCT116 cells at 10 uM after 48 hrs by coulter counting; summary of the method: as §1
SF-295 = assay: Growth inhibition of human SF295 cells at 10 uM after 48 hrs by coulter counting; summary of the method: as §1
DU-145 = assay: Growth inhibition of human DU145 cells at 10 uM after 48 hrs by coulter counting; summary of the method: as §1
T47D = assay: Growth inhibition of human T47D cells at 10 uM after 48 hrs by coulter counting; settings: read-out: GI; summary of the method: as §3
NCI-H226 = assay: Growth inhibition of human NCI-H226 cells at 10 uM after 48 hrs by coulter counting; summary of the method: as §1
EKVX = assay: Growth inhibition of human EKVX cells at 10 uM after 48 hrs by coulter counting; summary of the method: as §1
IGROV-1 = assay: Growth inhibition of human IGROV1 cells at 10 uM after 48 hrs by coulter counting; summary of the method: as §1
NCI-H522 = assay: Growth inhibition of human NCI-H522 cells at 10 uM after 48 hrs by coulter counting; summary of the method: as §1
SK-MEL-5 = assay: Growth inhibition of human SK-MEL-5 cells at 10 uM after 48 hrs by coulter counting; summary of the method: as §1
SK-MEL-2 = assay: Growth inhibition of human SK-MEL-2 cells at 10 uM after 48 hrs by coulter counting; summary of the method: as §1
UO-31 = assay: Growth inhibition of human UO31 cells at 10 uM after 48 hrs by coulter counting; summary of the method: as §3
SNB-75 = assay: Growth inhibition of human SNB75 cells at 10 uM after 48 hrs by coulter counting; settings: SNB-75, 48 h, read-out: GI; summary of the method: as §1
ACHN = assay: Growth inhibition of human ACHN cells at 10 uM after 48 hrs by coulter counting; summary of the method: as §1
HCC 2998 = assay: Growth inhibition of human HCC2998 cells at 10 uM after 48 hrs by coulter counting; summary of the method: as §1
NSCLC = assay: Cytotoxicity against human NSCLC cells after 48 hrs by coulter counting; summary of the method: as §2
LOX IMVI = assay: Growth inhibition of human LOXIMVI cells at 10 uM after 48 hrs by coulter counting; summary of the method: as §1
RPMI-8226 = assay: Growth inhibition of human RPMI8226 cells at 10 uM after 48 hrs by coulter counting; summary of the method: as §1
SF-268 = assay: Growth inhibition of human SF268 cells at 10 uM after 48 hrs by coulter counting; settings: SF-268, 48 h, read-out: GI; summary of the method: as §1
[3] = Growth inhibition of human NCI-322M cells at 10 uM after 48 hrs by coulter counting; settings: read-out: GI; summary of the method: as §1
CAKI-1 = assay: Growth inhibition of human Caki1 cells at 10 uM after 48 hrs by coulter counting; summary of the method: as §1
NCI-H23 = assay: Growth inhibition of human NCI-H23 cells at 10 uM after 48 hrs by coulter counting; summary of the method: as §1
KM12 = assay: Growth inhibition of human KM12 cells at 10 uM after 48 hrs by coulter counting; summary of the method: as §1
OVCAR-4 = assay: Growth inhibition of human OVCAR4 cells at 10 uM after 48 hrs by coulter counting; settings: OVCAR-4, 48 h, read-out: GI; summary of the method: as §1
MOLT-4 = assay: Growth inhibition of human MOLT4 cells at 10 uM after 48 hrs by coulter counting; summary of the method: as §1
UACC-257 = assay: Growth inhibition of human UACC257 cells at 10 uM after 48 hrs by coulter counting; summary of the method: as §3
MDA-MB-435 = assay: Growth inhibition of human MDA-MB-435 cells at 10 uM after 48 hrs by coulter counting; summary of the method: as §1
UACC-62 = assay: Growth inhibition of human UACC62 cells at 10 uM after 48 hrs by coulter counting; summary of the method: as §3
NCI/ADR-RES = assay: Growth inhibition of human NCI/ADR-RES cells at 10 uM after 48 hrs by coulter counting; settings: read-out: GI; summary of the method: as §1
[4] = Cytotoxicity against human CNS cancer cells after 48 hrs by coulter counting; settings: Cancer cell lines; summary of the method: as §2
[5] = Cytotoxicity against human leukemia cells after 48 hrs by coulter counting; settings: Leukemia cell; summary of the method: as §2
SF-539 = assay: Growth inhibition of human SF539 cells at 10 uM after 48 hrs by coulter counting; settings: SF-539, 48 h, read-out: GI; summary of the method: as §1
[6] = Cytotoxicity against human breast cancer cells after 48 hrs by coulter counting; settings: Cancer cell lines; summary of the method: as §2
SNB-19 = assay: Growth inhibition of human SNB19 cells at 10 uM after 48 hrs by coulter counting; settings: SNB-19, 48 h, read-out: GI; summary of the method: as §1
CCRF-CEM = assay: Growth inhibition of human CCRF-CEM cells at 10 uM after 48 hrs by coulter counting; settings: read-out: GI; summary of the method: as §1
A549 = assay: Growth inhibition of human A549 cells at 10 uM after 48 hrs by coulter counting; summary of the method: as §1
M14 = assay: Growth inhibition of human M14 cells at 10 uM after 48 hrs by coulter counting; summary of the method: as §1
BT-549 = assay: Growth inhibition of human BT549 cells at 10 uM after 48 hrs by coulter counting; summary of the method: as §1
[7] = Cytotoxicity against human renal cancer cells after 48 hrs by coulter counting; settings: Cancer cell lines; summary of the method: as §2
[8] = Cytotoxicity against human colon cancer cells after 48 hrs by coulter counting; settings: Cancer cell lines; summary of the method: as §2
K562 = assay: Growth inhibition of human K562 cells at 10 uM after 48 hrs by coulter counting; summary of the method: as §1
SR = assay: Growth inhibition of human SR cells at 10 uM after 48 hrs by coulter counting; summary of the method: as §3
A498 = assay: Growth inhibition of human A498 cells at 10 uM after 48 hrs by coulter counting; summary of the method: as §1
HOP-62 = assay: Growth inhibition of human HOP62 cells at 10 uM after 48 hrs by coulter counting; summary of the method: as §1
[9] = read-out: LC50 (the source's name)

COc1cc(/C=C2\CCCC3=C2N=C2SC=CN2C3c2cc(OC)c(OC)c(OC)c2)cc(OC)c1OC (stereo not given)
91.3%: inhibition of growth at 10 µM (SF-539)
90.5%: inhibition of growth at 10 µM (NCI/ADR-RES)
1.9 µM: GI50 [2]
active: growth inhibition (GI) (HT-29) | growth inhibition (GI) (NCI-H460) | growth inhibition (GI) (U-251) | growth inhibition (GI) (HL-60(TB)) | growth inhibition (GI) (HCT-116) | growth inhibition (GI) (SF-295) | growth inhibition (GI) (DU-145) | growth inhibition (GI) (NCI-H226) | growth inhibition (GI) (EKVX) | growth inhibition (GI) (IGROV-1) | growth inhibition (GI) (NCI-H522) | growth inhibition (GI) (SK-MEL-5) | growth inhibition (GI) (SK-MEL-2) | growth inhibition (GI) (UO-31) | growth inhibition (GI) (ACHN) | growth inhibition (GI) (HCC 2998) | growth inhibition (GI) (LOX IMVI) | growth inhibition (GI) (RPMI-8226) | growth inhibition (GI) (CAKI-1) | growth inhibition (GI) (NCI-H23) | growth inhibition (GI) (KM12) | growth inhibition (GI) (MOLT-4) | growth inhibition (GI) (UACC-257) | growth inhibition (GI) (MDA-MB-435) | growth inhibition (GI) (UACC-62) | growth inhibition (GI) (A549) | growth inhibition (GI) (M14) | growth inhibition (GI) (BT-549) | growth inhibition (GI) (K562) | growth inhibition (GI) (SR) | growth inhibition (GI) (A498) | growth inhibition (GI) (HOP-62)
1.6 µM: GI50 [8]
95%: inhibition of growth at 10 µM (SF-268)
79%: inhibition of growth at 10 µM (SNB-19)
76%: inhibition of growth at 10 µM (MCF7)
65%: inhibition of growth at 10 µM (SNB-75)
69%: inhibition of growth at 10 µM (T47D)
94.1%: inhibition of growth at 10 µM (CCRF-CEM)
47.8 µM: GI50 [4]
2.3 µM: GI50 (NSCLC)
79.5%: inhibition of growth at 10 µM (OVCAR-4)
99.5%: inhibition of growth at 10 µM [3]
2.2 µM: GI50 [6]
> 100 µM: LC50 (concentration killing 50% of cells) [1] | TGI [1] | TGI [2] | CC50 [2, 9] | TGI (NSCLC) | CC50 (NSCLC; [9]) | LC50 [4] | TGI [4] | TGI [5] | CC50 [5, 9] | TGI [6] | CC50 [6, 9] | LC50 (concentration giving 50% net cell kill) [7] | TGI [7]
89.7%: inhibition of growth at 10 µM (SK-MEL-28)
2 µM: GI50 [1] | GI50 [5]
1.8 µM: GI50 [7]
